Article PMC5060091 (ChemMedChem, 2016)
Values joined by “and” are separate entries in the source; they are usually repeats but may differ in a detail not shown here. Equal values may be shown once. Read-outs that look alike come from different tables or passages of the source.

How the values were obtained:
[1] = Mammalian cytotoxicity, resazurin assay, HEK293; type: cell-based; conditions: human, HEK293 cells
[2] = test system: C. albicans ATCC MYA-2876(S); assay: MIC, broth dilution, strain C; type: cell-based, Candida albicans; conditions: Candida albicans
In short: (§1)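 Broth dilution MIC assay on the Candida panel: C. albicans strains A–G, C. glabrata (H), C. krusei (I) and C. parapsilosis (J). Test compounds were delivered in DMSO, with DMSO kept below 1% in the assay. The MIC is reported in µg/mL, with µM in parentheses. Reference antifungals (a polyene and four azoles) were run alongside.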

[3] = test system: murine red blood cells (mRBCs); conditions: data previously presented; cited from earlier work
[4] = test system: Aspergillus flavus ATCC MYA-3631; assay: MIC, broth dilution, strain K; type: cell-based; conditions: Aspergillus flavus
[5] = test system: Aspergillus terreus ATCC MYA-3633; assay: MIC, broth dilution, strain M; type: cell-based; conditions: Aspergillus terreus
[6] = test system: Candida albicans ATCC 10231; assay: MIC, broth dilution, strain A; type: cell-based; conditions: Candida albicans
In short: as §1

[7] = test system: Aspergillus nidulans ATCC 38163; assay: MIC, broth dilution, strain L; type: cell-based; conditions: Aspergillus nidulans
[8] = test system: C. albicans ATCC MYA-1237(R); assay: MIC, broth dilution, strain F; type: cell-based, Candida albicans; conditions: Candida albicans
In short: as §1

[9] = test system: C. albicans ATCC 64124 (strain B); assay: Time-kill assay; type: cell-based, Candida albicans
[10] = test system: C. albicans ATCC 90819(R); assay: MIC, broth dilution, strain D; type: cell-based, Candida albicans; conditions: Candida albicans
In short: as §1

[11] = test system: C. albicans ATCC 10231 (strain A); assay: ROS induction assay; type: cell-based, Candida albicans; conditions: 1× and 2× MIC, 1-h treatment; H2O2 1 mM
In short: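 C. albicans ATCC 10231 cells were incubated 1 h at 37 °C with test compound at 1× or 2× MIC, with no drug (negative control), or with 1 mM H₂O₂ (positive control). DCFH-DA (40 µg/mL) was then added. ROS were detected and imaged by fluorescence microscopy.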

C. albicans ATCC 64124 = assay: MIC, broth dilution, strain B; type: cell-based, Candida albicans; conditions: Candida albicans
In short: as §1

[12] = test system: C. albicans ATCC MYA-2310(S); assay: MIC, broth dilution, strain E; type: cell-based, Candida albicans; conditions: Candida albicans
In short: as §1

[13] = test system: C. albicans ATCC MYA-1003(R); assay: MIC, broth dilution, strain G; type: cell-based, Candida albicans; conditions: Candida albicans
In short: as §1

[14] = read-out: MIC (MIC-0) in µM (parentheses)

O=c1c2ccccc2[se]n1-c1ccccc1 [Compound 1, ebselen]
IC50 [1]: > 10 µg/mL and > 36.5 µM
MIC ([2]; read-out: MIC (MIC-0)): 12.5 µg/mL
MIC [2, 14]: 45.6 µM
concentration until which no significant hemolytic activity was shown [3]: 15.6 µg/mL and 56.9 µM
MIC ([4]; read-out: MIC (MIC-0)): 6.25 µg/mL
MIC [4, 14]: 22.8 µM
MIC ([5]; read-out: MIC (MIC-0)): 1.56 µg/mL
MIC [5, 14]: 5.69 µM
MIC ([6]; ATCC10231, read-out: MIC (MIC-0)): 12.5 µg/mL
MIC ([6]; ATCC10231, read-out: MIC (MIC-0) in µM (parentheses)): 45.6 µM
MIC ([7]; ATCC38163, read-out: MIC (MIC-0)): 1.56 µg/mL
MIC ([7]; ATCC38163, read-out: MIC (MIC-0) in µM (parentheses)): 5.69 µM
MIC ([8]; read-out: MIC (MIC-0)): > 12.5 µg/mL
MIC [8, 14]: > 45.6 µM
time of complete fungal cell death ([9]; 1× MIC (12.5 µg/mL)): 6 h
time-kill effect ([9]; 1× MIC (1 12.5, 2a 12.5, 3a 0.39, AmB 3.9 µg/mL)): fungicidal
time from which completely fungicidal ([9]; 2× MIC): 3 h
time-kill effect ([9]; 2× MIC (1 25, 2a 25, 3a 0.78, AmB 7.8 µg/mL)): completely fungicidal
fungicidal concentration ([9]; time-kill curves): 12.5 µg/mL and 45.6 µM
MIC ([10]; ATCC90819, read-out: MIC (MIC-0)): 1.56 µg/mL
MIC ([10]; ATCC90819, read-out: MIC (MIC-0) in µM (parentheses)): 5.69 µM
ROS induction (DCFH-DA fluorescence) [11]: highly fluorescent
MIC (C. albicans ATCC 64124; ATCC64124, read-out: MIC (MIC-0)): 12.5 µg/mL
MIC (C. albicans ATCC 64124; ATCC64124, read-out: MIC (MIC-0) in µM (parentheses)): 45.6 µM
MIC ([12]; read-out: MIC (MIC-0)): 3.13 µg/mL
MIC [12, 14]: 11.4 µM
MIC ([13]; read-out: MIC (MIC-0)): 12.5 µg/mL
MIC [13, 14]: 45.6 µM
